Measurements pooled from the literature.
Lines come from different studies, so protocols differ.
Target: Ephrin type-B receptor 1 (EPHB1, Homo sapiens, UniProt P54762)

Cc1cc(NC(=O)c2cccc3cc(-c4cccc5[nH]nc(N)c45)ccc23)ccc1F
activity vs control (enzyme activity, inhibitor; 0.1 µM): 127%

CS(=O)(=O)CCNCc1ccc(-c2ccc3ncnc(Nc4ccc(OCc5cccc(F)c5)c(Cl)c4)c3c2)o1
remaining signal (cell-free assay; 0.5 µM): 104%

CC(C)(C)c1nc(-c2cccc(NS(=O)(=O)c3c(F)cccc3F)c2F)c(-c2ccnc(N)n2)s1
remaining activity (enzyme activity, inhibitor, radiometric; 1 µM): 94%

CNC(=O)c1cc2c(Oc3ccc(NC(=O)C4(C(=O)Nc5ccc(F)cc5)CC4)cc3)ccnc2cc1OC
inhibition (enzyme activity, inhibitor, radiometric; 1 µM): 99%

Cc1ccc(C(=O)NCc2ccsc2)cc1C#Cc1cn(C(C)C)c2ncnc(N)c12
activity vs control (enzyme activity, inhibitor; 1 µM): 12%

COc1cc(-c2cc(-c3ccc(N4CCNCC4)cc3)cnc2C)cc(OC)c1OC
inhibition (enzyme activity, inhibitor; 1 µM): 6%

C[C@@H]1CN(c2cc(-c3n[nH]c4ccc(OC5(C)CC5)cc34)ncn2)C[C@H](C)O1
remaining binding (cell-free assay, competition with immobilised ligand; 0.1 µM): 83%

Cc1ccc(Nc2nccc(N(C)c3ccc4c(C)n(C)nc4c3)n2)cc1S(N)(=O)=O
inhibition (enzyme activity, inhibitor; 10 µM): 63%

O=C(N1CCS(=O)(=O)CC1)N1C[C@H](c2ccc(OC(F)(F)F)cc2)C[C@H](c2nc(C3CC3)no2)C1
remaining binding (cell-free assay, competition with immobilised ligand; 1 µM): 100%

Nc1ncnc2occ(-c3ccc(NC(=O)Nc4cc(C(F)(F)F)ccc4F)cc3)c12
remaining signal (cell-free assay; 20 µM): 0%

O=C(NC[C@@H]1[C@H]2CN(C(=O)OCc3cc(C(F)(F)F)cc(C(F)(F)F)c3)C[C@@H]12)c1ccc2[nH]nnc2c1
remaining binding (cell-free assay, competition with immobilised ligand; 1 µM): 100%

COc1cc2ncnc(Nc3ccc(Oc4ccccc4)c(C)c3C)c2cc1OC
inhibition (enzyme activity, inhibitor; 1 µM): 3%

Cc1c(NC(=O)c2cc(C(N)=O)nc3cc(F)ccc23)c(C(F)(F)F)nn1Cc1ccc(C#N)cc1
remaining binding (cell-free assay, competition with immobilised ligand; 1 µM): 66%

Clc1ccc(Nc2nnc(Cc3ccncc3)c3ccccc23)cc1
remaining signal (cell-free assay; 0.5 µM): 107%

C=CC(=O)Nc1cc(Nc2nccc(Nc3cc(Cl)c(F)cc3C(C)(C)O)n2)c(OC)cc1N1CC[C@@H](N(C)C)C1
inhibition (enzyme activity, inhibitor; 1 µM): 24%

CCN(CC)CCNC(=O)c1c(C)[nH]c(/C=C2\C(=O)Nc3ccc(F)cc32)c1C
inhibition (enzyme activity, inhibitor; 0.3 µM): 34%

C#Cc1cccc(Nc2ncnc3cc(OCCOC)c(OCCOC)cc23)c1
remaining signal (cell-free assay; 0.5 µM): 100%

O=C(NCc1ncc(C(F)(F)F)cc1Cl)c1ccc2c(c1)C1(CCS(=O)(=O)CC1)[C@@H](C1CC1)N2S(=O)(=O)c1ccc(F)cc1
remaining binding (cell-free assay, competition with immobilised ligand; 1 µM): 100%

FC(F)c1nc2ccccc2n1-c1nc(N2CCOCC2)nc(N2CCOCC2)n1
remaining activity (enzyme activity, inhibitor; 10 µM): 96%

Cc1noc([C@H]2C[C@@H](c3ccc(C(F)(F)F)cc3)CN(C(=O)N3CCS(=O)(=O)C3)C2)n1
remaining binding (cell-free assay, competition with immobilised ligand; 1 µM): 100%

Cc1sc(C(=O)NC2COC2)cc1-n1cc(NC(=O)Nc2c(F)cccc2Cl)cn1
remaining activity (enzyme activity, inhibitor; 10 µM): 100%

COc1cc(Nc2cnc(C#N)c(O[C@H](C)CN(C)C)n2)ncc1-c1cnn(C)c1
remaining activity (enzyme activity, inhibitor, radiometric; 10 µM): 71%

CC(C)(O)[C@H]1CC[C@H](Nc2ccc3ncc(-c4cccc(C(F)(F)F)c4)n3n2)CC1
remaining activity (enzyme activity, inhibitor; 1 µM): 85%

CCCS(=O)(=O)Nc1ccc(F)c(C(=O)c2c[nH]c3ncc(-c4ccc(Cl)cc4)cc23)c1F
inhibition (enzyme activity, inhibitor; 1 µM): < 10%

O=C1NC(c2ccccn2)Sc2ccccc21 (stereo not shown)
remaining binding (cell-free assay, competition with immobilised ligand; 1 µM): 90%

Oc1cccc(-c2nc(N3CCOCC3)c3oc4ncccc4c3n2)c1
remaining activity (enzyme activity, inhibitor; 10 µM): 131%

CNC(=O)c1cc(Oc2ccc(NC(=O)Nc3ccc(Cl)c(C(F)(F)F)c3)cc2)ccn1
remaining signal (cell-free assay; 0.5 µM): 102%

CO[C@@H](C)c1c(Nc2ccc([C@@H](N(C)C(=O)C3CCS(=O)(=O)CC3)C(F)(F)F)cc2)cnc2cc(Cl)nn12
remaining binding (cell-free assay, competition with immobilised ligand; 1 µM): 92%
